According to ChEMBL document CHEMBL3616436, “Synthesis, cytotoxicity and antimicrobial activity of thiourea derivatives incorporating 3-(trifluoromethyl)phenyl moiety” (Eur J Med Chem, 2015):
Values after ≈ are worked out from the molar mass of the structure shown. Active and inactive are the calls of the source. No cut-off for these calls is given here.

Tests used:
[1] = target: T1, Topoisomerase IV (Staphylococcus aureus) (UniProt P0C1U9+P0C1S7); assay: Inhibition of decatenation activity of DNA topoisomerase 4 in Staphylococcus aureus ATCC 25923 using kDNA as substrate at 1 to 4 ug/ml after 1 hr using ethidium bromide staining by agarose gel electrophoresis; format: protein-complex assay
Procedure, shortened: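 Kit-supplied S. aureus topoisomerase IV, 1 U, with 200 ng kDNA in the supplied assay buffer. Reactions ran 30 min at 37 °C with compound at 1, 4 or 32 µg/ml. They were stopped with STEB and extracted with chloroform/isoamyl alcohol (24:1). Products were run on 1% agarose in TAE for 1 h at 120 V and visualised with ethidium bromide under UV. Controls were no-enzyme, no-compound and ±DMSO.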

[2] = target: T1, Topoisomerase IV (Staphylococcus aureus); assay: Inhibition of decatenation activity of DNA topoisomerase 4 in Staphylococcus aureus ATCC 29213 using kDNA as substrate at 1 to 4 ug/ml […] using ethidium bromide staining by agarose gel electrophoresis; format: protein-complex assay
[3] = target: T1, Topoisomerase IV (Staphylococcus aureus); assay: Inhibition of decatenation activity of DNA topoisomerase 4 in hospital methicillin-resistant Staphylococcus aureus 53/05 using kDNA as substrate at 1 to 4 ug/ml after 1 hr using ethidium bromide staining by agarose gel electrophoresis; format: protein-complex assay
[4] = target: T1, Topoisomerase IV (Staphylococcus aureus); assay: Inhibition of decatenation activity of DNA topoisomerase 4 in hospital methicillin-resistant Staphylococcus aureus 57/05 using kDNA as substrate at 1 to 4 ug/ml after 1 hr using ethidium bromide staining by agarose gel electrophoresis; format: protein-complex assay
[5] = target: T1, Topoisomerase IV (Staphylococcus aureus); assay: Inhibition of decatenation activity of DNA topoisomerase 4 in hospital methicillin-resistant Staphylococcus aureus 79/05 using kDNA as substrate at 1 to 4 ug/ml after 1 hr using ethidium bromide staining by agarose gel electrophoresis; format: protein-complex assay
[6] = target: T1, Topoisomerase IV (Staphylococcus aureus); assay: Inhibition of decatenation activity of DNA topoisomerase 4 in hospital methicillin-resistant Staphylococcus aureus 80/05 using kDNA as substrate at 1 to 4 ug/ml after 1 hr using ethidium bromide staining by agarose gel electrophoresis; format: protein-complex assay
[7] = target: T1, Topoisomerase IV (Staphylococcus aureus); assay: Inhibition of decatenation activity of DNA topoisomerase 4 in hospital methicillin-resistant Staphylococcus aureus 573/11 using kDNA as substrate at 1 to 4 ug/ml after 1 hr using ethidium bromide staining by agarose gel electrophoresis; format: protein-complex assay
[8] = target: T2, DNA topoisomerase 4 (Staphylococcus epidermidis) (UniProt Q5HPI6+Q5HPI5); assay: Inhibition of decatenation activity of DNA topoisomerase 4 in hospital methicillin-resistant Staphylococcus epidermidis 23/04 using kDNA as substrate at 1 to 4 ug/ml after 1 hr using ethidium bromide staining by agarose gel electrophoresis; format: protein assay
T2 sequence (Q5HPI5 whole entry, looked up): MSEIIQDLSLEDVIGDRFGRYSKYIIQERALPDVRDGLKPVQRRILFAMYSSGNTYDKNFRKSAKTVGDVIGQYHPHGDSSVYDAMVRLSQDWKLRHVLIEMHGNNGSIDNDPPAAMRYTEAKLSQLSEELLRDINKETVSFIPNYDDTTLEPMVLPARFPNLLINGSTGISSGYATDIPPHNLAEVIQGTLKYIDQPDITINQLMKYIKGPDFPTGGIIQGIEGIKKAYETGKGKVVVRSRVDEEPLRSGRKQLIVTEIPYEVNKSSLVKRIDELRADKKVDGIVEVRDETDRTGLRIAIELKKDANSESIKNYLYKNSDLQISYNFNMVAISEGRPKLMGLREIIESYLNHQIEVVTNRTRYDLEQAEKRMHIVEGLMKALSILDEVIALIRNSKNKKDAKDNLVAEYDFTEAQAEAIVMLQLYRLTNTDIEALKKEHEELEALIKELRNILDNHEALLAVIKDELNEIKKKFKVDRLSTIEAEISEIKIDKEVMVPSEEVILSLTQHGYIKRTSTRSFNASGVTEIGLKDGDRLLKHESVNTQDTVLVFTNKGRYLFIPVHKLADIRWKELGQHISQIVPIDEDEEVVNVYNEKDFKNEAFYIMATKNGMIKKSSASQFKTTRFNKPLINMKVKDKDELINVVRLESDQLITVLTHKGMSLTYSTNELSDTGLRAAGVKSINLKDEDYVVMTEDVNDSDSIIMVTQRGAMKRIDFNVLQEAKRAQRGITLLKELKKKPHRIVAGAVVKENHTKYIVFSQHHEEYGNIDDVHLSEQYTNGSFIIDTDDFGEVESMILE
T2 sequence (Q5HPI6 whole entry, looked up): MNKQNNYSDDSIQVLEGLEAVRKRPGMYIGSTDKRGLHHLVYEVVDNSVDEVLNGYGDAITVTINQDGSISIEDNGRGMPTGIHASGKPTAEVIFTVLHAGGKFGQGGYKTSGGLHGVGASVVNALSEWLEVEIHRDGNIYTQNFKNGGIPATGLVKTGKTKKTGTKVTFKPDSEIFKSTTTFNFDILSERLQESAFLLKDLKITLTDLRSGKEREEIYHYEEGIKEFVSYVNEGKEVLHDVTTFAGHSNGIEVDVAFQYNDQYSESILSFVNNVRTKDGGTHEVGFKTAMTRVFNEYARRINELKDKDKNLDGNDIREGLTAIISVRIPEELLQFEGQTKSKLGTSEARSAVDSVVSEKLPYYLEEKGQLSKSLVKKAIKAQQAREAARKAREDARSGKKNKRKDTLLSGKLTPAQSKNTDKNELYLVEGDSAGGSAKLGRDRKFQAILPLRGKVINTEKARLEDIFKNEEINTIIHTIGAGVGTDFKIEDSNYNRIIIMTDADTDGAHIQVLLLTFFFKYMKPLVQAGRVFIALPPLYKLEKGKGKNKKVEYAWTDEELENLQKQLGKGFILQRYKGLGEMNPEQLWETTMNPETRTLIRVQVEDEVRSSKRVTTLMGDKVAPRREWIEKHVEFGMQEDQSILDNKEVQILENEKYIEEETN

[9] = target: T2, DNA topoisomerase 4 (Staphylococcus epidermidis); assay: Inhibition of decatenation activity of DNA topoisomerase 4 in hospital methicillin-resistant Staphylococcus epidermidis 63/04 using kDNA as substrate at 1 to 4 ug/ml after 1 hr using ethidium bromide staining by agarose gel electrophoresis; format: protein assay
[10] = tested on: Staphylococcus epidermidis; assay: Inhibition of biofilm formation in Staphylococcus epidermidis […]/[…] after 24 hrs using MTT staining by spectrophotometer analysis; format: functional, organism-based; details: 16/04, 24 h
[11] = tested on: Staphylococcus epidermidis; assay: Inhibition of biofilm formation in Staphylococcus epidermidis 23/04 after 24 hrs using MTT staining by spectrophotometer analysis; format: functional, organism-based; details: 23/04, 24 h
[12] = tested on: Staphylococcus epidermidis; assay: Inhibition of biofilm formation in Staphylococcus epidermidis ATCC 35984 at 4 ug/ml after 24 hrs using MTT staining by spectrophotometer analysis; format: functional; details: ATCC 35984, 24 h
Procedure, shortened: (§1)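 Methicillin-resistant hospital isolates or ATCC strains of S. epidermidis were grown overnight in tryptone soy broth with 0.5% glucose. Inoculum of 10^7 CFU/mL was mixed 1:1 with compound in TSB-glucose and incubated 24 h at 37 °C. Non-adherent cells were washed off with PBS, and wells were stained with MTT (0.5% in PBS) for 2 h at 37 °C. Stain was solubilized in DMSO/glycine buffer and read at A554. Inhibition is relative to drug-free control; quadruplicates.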

[13] = tested on: Staphylococcus epidermidis; assay: Inhibition of biofilm formation in Staphylococcus epidermidis 23/04 at 4 ug/ml after 24 hrs using MTT staining by spectrophotometer analysis; format: functional; details: 23/04, 24 h
[14] = tested on: Staphylococcus epidermidis; assay: Inhibition of biofilm formation in Staphylococcus epidermidis 31/04 at 4 ug/ml after 24 hrs using MTT staining by spectrophotometer analysis; format: functional; details: 31/04, 24 h; procedure, shortened: as §1
[15] = Antiviral activity against Bovine viral diarrhea virus 1-NADL ATCC VR-534 infected in MDBK cells assessed as protection against virus-induced cytopathogenicity after 3 to 4 days by MTT assay; format: functional, cell-based; details: Bovine viral diarrhea virus isolates and strains, ATCC VR-534, MDBK
Procedure, shortened: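 Cells seeded in 96-well plates (BHK 5x10^4, MDBK 3x10^4 cells/well), grown overnight to confluence, infected at m.o.i. 0.01 (BHK for Reo-1, MDBK for BVDV); serial compound dilutions in maintenance medium with 0.5% inactivated FBS added after 1 h; viability by MTT after 3–4 days at 37°C; EC50 for 50% protection by linear regression.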

Staphylococcus aureus = assay: Antimicrobial activity against hospital methicillin-resistant Staphylococcus aureus 79/05 after 18 hrs by twofold serial microdilution method; format: functional; details: 79/05, 18 h
Procedure, shortened: (§2)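 Twofold serial microdilution in Mueller-Hinton broth. Compound stock was made in DMSO and diluted in sterile water. Tested range was 0.125–512 µg/mL. Final inoculum was 10^5 CFU/mL. Plates were incubated 18 h at 35 °C. MIC is the lowest concentration preventing visible growth.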

[16] = tested on: Staphylococcus epidermidis; assay: Antimicrobial activity against hospital methicillin-resistant Staphylococcus epidermidis 76/04 after 18 hrs by twofold serial microdilution method; format: functional; details: 76/04, 18 h; procedure, shortened: as §2
[17] = tested on: Staphylococcus epidermidis; assay: Ratio of ciprofloxacin MIC to compound MIC for hospital methicillin-resistant Staphylococcus epidermidis […]/[…] after 18 hrs by twofold serial microdilution method; format: functional, 16/04
[18] = target: T1, Topoisomerase IV (Staphylococcus aureus); assay: Inhibition of decatenation activity of DNA topoisomerase 4 in Staphylococcus aureus ATCC 6538 using kDNA as substrate at 32 ug/ml […] using ethidium bromide staining by agarose gel electrophoresis; format: protein-complex assay
[19] = target: T2, DNA topoisomerase 4 (Staphylococcus epidermidis); assay: Inhibition of decatenation activity of DNA topoisomerase 4 in Staphylococcus epidermidis ATCC 35984 using kDNA as substrate at 32 ug/ml after 1 hr using ethidium bromide staining by agarose gel electrophoresis; format: protein assay
[20] = target: T1, Topoisomerase IV (Staphylococcus aureus); assay: Inhibition of decatenation activity of DNA topoisomerase 4 in hospital methicillin-resistant Staphylococcus aureus 79/05 using kDNA as substrate at 32 ug/ml after 1 hr using ethidium bromide staining by agarose gel electrophoresis; format: protein-complex assay
[21] = target: T1, Topoisomerase IV (Staphylococcus aureus); assay: Inhibition of decatenation activity of DNA topoisomerase 4 in hospital methicillin-resistant Staphylococcus aureus 573/11 using kDNA as substrate at 32 ug/ml after 1 hr using ethidium bromide staining by agarose gel electrophoresis; format: protein-complex assay
[22] = target: T2, DNA topoisomerase 4 (Staphylococcus epidermidis); assay: Inhibition of decatenation activity of DNA topoisomerase 4 in hospital methicillin-resistant Staphylococcus epidermidis 31/04 using kDNA as substrate at 32 ug/ml after 1 hr using ethidium bromide staining by agarose gel electrophoresis; format: protein assay
[23] = target: T2, DNA topoisomerase 4 (Staphylococcus epidermidis); details: 16/04, at 1 to 4 µg/mL
[24] = target: T2, DNA topoisomerase 4 (Staphylococcus epidermidis); details: 16/04, at 32 µg/mL

Fc1ccc(NC(=S)Nc2cccc(C(F)(F)F)c2)cc1Cl
inhibition [1]: Active
inhibition [2]: Active
inhibition [3]: Active
inhibition [4]: Active
inhibition [5]: Active
inhibition [6]: Active
inhibition [7]: Active
inhibition [8]: Active
inhibition [9]: Active
IC50 [10]: 1.35 µg/mL (≈ 3.87 µM)
IC50 [11]: 2.01 µg/mL (≈ 5.76 µM)
inhibition at 4 µg/mL [12]: 84%
inhibition at 4 µg/mL [13]: 77.9%
inhibition at 4 µg/mL [14]: 77.1%
EC50 [15]: > 11 µM
MIC (Staphylococcus aureus): 1 µg/mL (≈ 2.87 µM)
MIC [16]: 0.25 µg/mL (≈ 0.717 µM)
Ratio [17]: 128
inhibition [18]: Active
inhibition [19]: Active
inhibition [20]: Active
inhibition [21]: Active
inhibition [22]: Active
inhibition [23]: Active
inhibition [24]: Active

FC(F)(F)c1cccc(NC(S)=Nc2ccc(Cl)c(Cl)c2)c1
EC50 [15]: > 10 µM
MIC (Staphylococcus aureus): 2 µg/mL (≈ 5.48 µM)
MIC [16]: 1 µg/mL (≈ 2.74 µM)
Ratio [17]: 128

Fc1cccc(NC(=S)Nc2cccc(C(F)(F)F)c2)c1
EC50 [15]: > 10 µM
MIC (Staphylococcus aureus): 8 µg/mL (≈ 25.5 µM)
MIC [16]: 16 µg/mL (≈ 50.9 µM)
Ratio [17]: 128

FC(F)(F)c1cccc(NC(=S)Nc2ccc(Cl)cc2)c1
EC50 [15]: > 17 µM
MIC (Staphylococcus aureus): 16 µg/mL (≈ 48.4 µM)
MIC [16]: 8 µg/mL (≈ 24.2 µM)
Ratio [17]: 128
